Among the data in ChEMBL document CHEMBL1157677, “Silicon switch approach in TRPV1 antagonist MK-056 and its analogues” (Bioorg Med Chem, 2010) are EC50, IC50 and Ratio IC50 values, retold here.

For assay [1], the target named is T1, Transient receptor potential cation channel subfamily V member 1 (Rattus norvegicus, UniProt O35433). The assay can be described thus: Agonist activity at TRPV1 in Sprague-Dawley rat DRG neuron assessed as intracellular 45Ca2+ influx by scintillation counting. It is filed as functional, cell-based.
The target of assay [2] is T1, Transient receptor potential cation channel subfamily V member 1. The assay can be described thus: Antagonist activity at TRPV1 in Sprague-Dawley rat DRG neuron assessed as reduction of capsaicin-stimulated intracellular 45Ca2+ influx by scintillation counting. Format: functional, cell-based. An outline of the steps: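 Neonatal rat spinal DRG neurons, dissociated with collagenase then trypsin (30 min each, 37 °C), cultured 3 days in horse-serum DME/F12 with C6-glioma-conditioned medium. Neurons were given ⁴⁵Ca²⁺ plus capsaicin with compound for 10 min at room temperature in HEPES (10 mM, pH 7.4) Ca/Mg-free HBSS, then washed and dried.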

The target of assay [3] is Transient receptor potential cation channel subfamily V member 1 (Rattus norvegicus) (UniProt O35433). Briefly: Ratio of compound IC50 to SC-0030 IC50 for TRPV1 in Sprague-Dawley rat DRG neuron.
Assay [4] has the same target. Briefly: Ratio of compound IC50 to ATC-120 IC50 for TRPV1 in Sprague-Dawley rat DRG neuron.

T1 sequence (O35433 whole entry): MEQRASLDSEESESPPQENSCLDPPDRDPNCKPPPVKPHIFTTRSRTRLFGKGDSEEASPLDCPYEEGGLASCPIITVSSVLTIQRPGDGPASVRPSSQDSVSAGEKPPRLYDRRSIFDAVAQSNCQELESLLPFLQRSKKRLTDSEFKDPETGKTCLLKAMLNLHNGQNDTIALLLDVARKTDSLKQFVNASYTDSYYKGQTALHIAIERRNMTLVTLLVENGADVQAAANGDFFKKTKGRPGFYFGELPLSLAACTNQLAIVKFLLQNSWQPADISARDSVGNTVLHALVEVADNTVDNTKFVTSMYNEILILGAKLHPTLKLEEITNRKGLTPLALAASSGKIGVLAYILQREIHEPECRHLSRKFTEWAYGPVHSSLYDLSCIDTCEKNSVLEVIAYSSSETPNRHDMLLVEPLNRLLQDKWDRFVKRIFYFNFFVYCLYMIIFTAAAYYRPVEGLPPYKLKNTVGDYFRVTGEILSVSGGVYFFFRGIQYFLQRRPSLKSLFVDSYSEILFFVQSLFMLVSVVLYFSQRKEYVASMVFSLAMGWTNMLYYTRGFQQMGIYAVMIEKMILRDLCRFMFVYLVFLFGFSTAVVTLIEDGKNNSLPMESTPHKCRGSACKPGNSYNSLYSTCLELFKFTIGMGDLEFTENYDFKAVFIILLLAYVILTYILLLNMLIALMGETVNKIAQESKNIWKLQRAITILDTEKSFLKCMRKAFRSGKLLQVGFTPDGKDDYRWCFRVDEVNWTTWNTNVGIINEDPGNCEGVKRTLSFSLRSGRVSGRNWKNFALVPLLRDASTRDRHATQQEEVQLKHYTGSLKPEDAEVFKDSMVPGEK
Transient receptor potential cation channel subfamily V member 1 (Rattus norvegicus), sequence (O35433 whole entry): as above

The term EC50 denotes the concentration giving half of the maximal effect. By IC50 is commonly meant the concentration that gives 50% inhibition. Consider `CC[Si](C)(C)c1ccc(CNC(=S)N[C@H](C)c2ccc(NS(C)(=O)=O)cc2)cc1`, for which, in assay [1], the EC50 was more than 100000 nM. Besides, the IC50 in assay [2] was found to be 670 nM.
As for `C[Si](C)(C)c1ccc(CNC(=S)NCc2ccc(NS(C)(=O)=O)cc2)cc1`, the 50% effective concentration (EC50) in assay [1] is more than 100000 nM. Also, the IC50 in assay [2] worked out at 150 nM.
On to `C[C@@H](NC(=S)NCc1ccc([Si](C)(C)C)cc1)c1ccc(NS(C)(=O)=O)cc1`, for which the Ratio IC50 in assay [3] and in assay [4] was 4 throughout. Besides, the half-maximal effective concentration (EC50) in assay [1] is more than 100000 nM. Further, the half-maximal inhibitory concentration (IC50) in assay [2] was found to be 210 nM.
Turning to `CC[Si](C)(C)c1ccc(CNC(=S)NCc2ccc(NS(C)(=O)=O)cc2)cc1`, in assay [1], the EC50 is more than 100000 nM. Also, in assay [2], the half-maximal inhibitory concentration (IC50) stood at 1200 nM.
As for `C[C@@H](NC(=S)NCc1ccc(C(C)(C)C)cc1)c1ccc(NS(C)(=O)=O)cc1`, in assay [1], the concentration for a half-maximal effect (EC50) was more than 100000 nM. Further, the IC50 in assay [2] is 50 nM.
For `CC[Si](CC)(CC)c1ccc(CNC(=S)N[C@H](C)c2ccc(NS(C)(=O)=O)cc2)cc1`, the concentration for a half-maximal effect (EC50) in assay [1] was more than 100000 nM. Moreover, the IC50 in assay [2] was 1500 nM.
Turning to `C[Si](C)(C)c1ccc(CNC(=S)NCc2ccc(NS(C)(=O)=O)c(F)c2)cc1`, the Ratio IC50 in assay [3] and in assay [4] was 4 in each case. In assay [1], the 50% effective concentration (EC50) was more than 100000 nM. Also, the IC50 in assay [2] worked out at 160 nM.
Consider `CC[Si](CC)(CC)c1ccc(CNC(=S)NCc2ccc(NS(C)(=O)=O)cc2)cc1`, for which, in assay [1], the concentration for a half-maximal effect (EC50) was more than 100000 nM. For the same compound, in assay [2], the IC50 was 3100 nM.
With `CC(C)(C)c1ccc(CNC(=S)NCc2ccc(NS(C)(=O)=O)c(F)c2)cc1`, the concentration for a half-maximal effect (EC50) in assay [1] was more than 100000 nM. Moreover, the half-inhibitory concentration (IC50) in assay [2] is 40 nM.
